Assay results published in ChEMBL document CHEMBL1135742, “Modification of the structure of a metallopeptide: synthesis and biological evaluation of (111)In-labeled DOTA-conjugated rhenium-cyclized alpha-MSH analogues” (J Med Chem, 2002).

Key:
Format in all cases: functional, organism-based
Mus musculus [1] = species on record: Mus musculus; experiment: Radioactivity uptake in the muscle was expressed as a percentage of the injected radioactive dose per gram of tissue (% ID/g) in B16/F1 Murine Melanoma-Bearing C57 Mice at 24 h
Outline: (§1)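 C57 BL/6 female mice (7–8 weeks) carried B16/F1 tumours from 1×10^6 cells given s.c. in the right flank; tumours were ~500 mg at 9–10 days. Each mouse received […] of HPLC-purified, neutralized 111In-DOTA peptide via the tail vein. Mice were killed at 0.5, 2, 4 or 24 h pi. Tissues were weighed and γ-counted, expressed as % ID/g; ratios were tumor/tissue % ID/g.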

Mus musculus [2] = species on record: Mus musculus; experiment: Radioactivity uptake in the kidneys was expressed as a percentage of the injected radioactive dose per gram of tissue (% ID/g) in B16/F1 Murine Melanoma-Bearing C57 Mice at 24 h; conditions: Kidney; outline: as §1
Mus musculus [3] = species on record: Mus musculus; experiment: Radioactivity uptake in the pancreas was expressed as a percentage of the injected radioactive dose per gram of tissue (% ID/g) in B16/F1 Murine Melanoma-Bearing C57 Mice at 24 h; outline: as §1
Mus musculus [4] = species on record: Mus musculus; experiment: Radioactivity uptake in the tumor was expressed as a percentage of the injected radioactive dose per gram of tissue (% ID/g) in B16/F1 Murine Melanoma-Bearing C57 Mice at 2 h; outline: as §1
Mus musculus [5] = species on record: Mus musculus; experiment: Radioactivity uptake in the blood was expressed as a percentage of the injected radioactive dose per gram of tissue (% ID/g) in B16/F1 Murine Melanoma-Bearing C57 Mice at 24 h; outline: as §1
Mus musculus [6] = species on record: Mus musculus; experiment: Uptake Ratio of Tumor/blood (each in % ID/g) in B16/F1 Murine Melanoma-Bearing C57 Mice at 2 h; outline: as §1
Mus musculus [7] = species on record: Mus musculus; experiment: Uptake Ratio of Tumor/lungs (each in % ID/g) in B16/F1 Murine Melanoma-Bearing C57 Mice at 0.5 h
Outline: (§2)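 Female C57 BL/6 mice, 7–8 weeks old, carried subcutaneous right-flank B16/F1 tumors from 1×10^6 cells and were used 9–10 days later at ~500 mg tumor weight. Each received […] of HPLC-purified, pH-neutralized ¹¹¹In-DOTA peptide by tail vein. Tumor and organs were excised at the stated time, weighed and γ-counted. Each tissue was taken as % ID/g, and tumor/normal-tissue ratios were formed from these values.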

Mus musculus [8] = species on record: Mus musculus; experiment: Radioactivity uptake in the liver was expressed as a percentage of the injected radioactive dose per gram of tissue (% ID/g) in B16/F1 Murine Melanoma-Bearing C57 Mice at 2 h; outline: as §1
Mus musculus [9] = species on record: Mus musculus; experiment: Uptake Ratio of Tumor/lungs (each in % ID/g) in B16/F1 Murine Melanoma-Bearing C57 Mice at 24 h; outline: as §2
Mus musculus [10] = species on record: Mus musculus; experiment: Uptake Ratio of Tumor/liver (each in % ID/g) in B16/F1 Murine Melanoma-Bearing C57 Mice at 4 h; outline: as §1
Mus musculus [11] = species on record: Mus musculus; experiment: Uptake Ratio of Tumor/blood (each in % ID/g) in B16/F1 Murine Melanoma-Bearing C57 Mice at 0.5 h; outline: as §1
Mus musculus [12] = species on record: Mus musculus; experiment: Uptake Ratio of Tumor/liver (each in % ID/g) in B16/F1 Murine Melanoma-Bearing C57 Mice at 24 h; outline: as §1
Mus musculus [13] = species on record: Mus musculus; experiment: Radioactivity uptake in the lungs was expressed as a percentage of the injected radioactive dose per gram of tissue (% ID/g) in B16/F1 Murine Melanoma-Bearing C57 Mice at 24 h; conditions: Lung; outline: as §1
Mus musculus [14] = species on record: Mus musculus; experiment: Radioactivity uptake in the spleen was expressed as a percentage of the injected radioactive dose per gram of tissue (% ID/g) in B16/F1 Murine Melanoma-Bearing C57 Mice at 24 h; outline: as §1
Mus musculus [15] = species on record: Mus musculus; experiment: Radioactivity uptake in the pancreas was expressed as a percentage of the injected radioactive dose per gram of tissue (% ID/g) in B16/F1 Murine Melanoma-Bearing C57 Mice at 0.5 h; outline: as §1
Mus musculus [16] = species on record: Mus musculus; experiment: Uptake Ratio of Tumor/lungs (each in % ID/g) in B16/F1 Murine Melanoma-Bearing C57 Mice at 2 h; outline: as §2
Mus musculus [17] = species on record: Mus musculus; experiment: Radioactivity uptake in the lungs was expressed as a percentage of the injected radioactive dose per gram of tissue (% ID/g) in B16/F1 Murine Melanoma-Bearing C57 Mice at 0.5 h; conditions: Lung; outline: as §1
Mus musculus [18] = species on record: Mus musculus; experiment: Radioactivity uptake in the spleen was expressed as a percentage of the injected radioactive dose per gram of tissue (% ID/g) in B16/F1 Murine Melanoma-Bearing C57 Mice at 2 h; outline: as §1
Mus musculus [19] = species on record: Mus musculus; experiment: Radioactivity uptake in the lungs was expressed as a percentage of the injected radioactive dose per gram of tissue (% ID/g) in B16/F1 Murine Melanoma-Bearing C57 Mice at 4 h; conditions: Lung; outline: as §1
Mus musculus [20] = species on record: Mus musculus; experiment: Radioactivity uptake in the liver was expressed as a percentage of the injected radioactive dose per gram of tissue (% ID/g) in B16/F1 Murine Melanoma-Bearing C57 Mice at 4 h; outline: as §1
Mus musculus [21] = species on record: Mus musculus; experiment: Radioactivity uptake in the kidneys was expressed as a percentage of the injected radioactive dose per gram of tissue (% ID/g) in B16/F1 Murine Melanoma-Bearing C57 Mice at 2 h; conditions: Kidney; outline: as §1
Mus musculus [22] = species on record: Mus musculus; experiment: Radioactivity uptake in the blood was expressed as a percentage of the injected radioactive dose per gram of tissue (% ID/g) in B16/F1 Murine Melanoma-Bearing C57 Mice at 0.5 h; outline: as §1
Mus musculus [23] = species on record: Mus musculus; experiment: Uptake Ratio of Tumor/kidneys (each in % ID/g) in B16/F1 Murine Melanoma-Bearing C57 Mice at 24 h; conditions: Kidney; outline: as §1
Mus musculus [24] = species on record: Mus musculus; experiment: Radioactivity uptake in the liver was expressed as a percentage of the injected radioactive dose per gram of tissue (% ID/g) in B16/F1 Murine Melanoma-Bearing C57 Mice at 0.5 h; outline: as §1
Mus musculus [25] = species on record: Mus musculus; experiment: Radioactivity uptake in the spleen was expressed as a percentage of the injected radioactive dose per gram of tissue (% ID/g) in B16/F1 Murine Melanoma-Bearing C57 Mice at 0.5 h; outline: as §1
Mus musculus [26] = species on record: Mus musculus; experiment: Uptake Ratio of Tumor/muscle (each in % ID/g) in B16/F1 Murine Melanoma-Bearing C57 Mice at 4 h; conditions: Muscle tissue; outline: as §2
Mus musculus [27] = species on record: Mus musculus; experiment: Uptake Ratio of Tumor/lungs (each in % ID/g) in B16/F1 Murine Melanoma-Bearing C57 Mice at 4 h; outline: as §2
Mus musculus [28] = species on record: Mus musculus; experiment: Radioactivity uptake in the pancreas was expressed as a percentage of the injected radioactive dose per gram of tissue (% ID/g) in B16/F1 Murine Melanoma-Bearing C57 Mice at 4 h; outline: as §1
Mus musculus [29] = species on record: Mus musculus; experiment: Radioactivity uptake in the muscle was expressed as a percentage of the injected radioactive dose per gram of tissue (% ID/g) in B16/F1 Murine Melanoma-Bearing C57 Mice at 0.5 h; outline: as §1
Mus musculus [30] = species on record: Mus musculus; experiment: Radioactivity uptake in the spleen was expressed as a percentage of the injected radioactive dose per gram of tissue (% ID/g) in B16/F1 Murine Melanoma-Bearing C57 Mice at 4 h; outline: as §1
Mus musculus [31] = species on record: Mus musculus; experiment: Uptake Ratio of Tumor/blood (each in % ID/g) in B16/F1 Murine Melanoma-Bearing C57 Mice at 24 h; outline: as §1
Mus musculus [32] = species on record: Mus musculus; experiment: Uptake Ratio of Tumor/kidneys (each in % ID/g) in B16/F1 Murine Melanoma-Bearing C57 Mice at 0.5 h; conditions: Kidney; outline: as §1
Mus musculus [33] = species on record: Mus musculus; experiment: Radioactivity uptake in the lungs was expressed as a percentage of the injected radioactive dose per gram of tissue (% ID/g) in B16/F1 Murine Melanoma-Bearing C57 Mice at 2 h; conditions: Lung; outline: as §1

DOTA-ReCCEHdFRWCRPV-NH2
ID/g (Mus musculus [1]): 0.14% | ID/g (Mus musculus [2]): 5.64% | ID/g (Mus musculus [3]): 0.081% | ID/g (Mus musculus [4]): 17.3% | ID/g (Mus musculus [5]): 0.06% | Uptake ratio (Mus musculus [6]): 93.7 | Uptake ratio (Mus musculus [7]): 11.1 | ID/g (Mus musculus [8]): 0.38% | Uptake ratio (Mus musculus [9]): 43.7 | Uptake ratio (Mus musculus [10]): 60.2 | Uptake ratio (Mus musculus [11]): 9.7 | Uptake ratio (Mus musculus [12]): 25.6 | ID/g (Mus musculus [13]): 0.24% | ID/g (Mus musculus [14]): 0.32% | ID/g (Mus musculus [15]): 0.41% | Uptake ratio (Mus musculus [16]): 65.4 | ID/g (Mus musculus [17]): 1.66% | ID/g (Mus musculus [18]): 0.27% | ID/g (Mus musculus [19]): 0.13% | ID/g (Mus musculus [20]): 0.3% | ID/g (Mus musculus [21]): 8.72% | ID/g (Mus musculus [22]): 1.7% | Uptake ratio (Mus musculus [23]): 1.5 | ID/g (Mus musculus [24]): 0.66% | ID/g (Mus musculus [25]): 0.78% | Uptake ratio (Mus musculus [26]): 193 | Uptake ratio (Mus musculus [27]): 122 | ID/g (Mus musculus [28]): 0.015% | ID/g (Mus musculus [29]): 0.39% | ID/g (Mus musculus [30]): 0.27% | Uptake ratio (Mus musculus [31]): 95 | Uptake ratio (Mus musculus [32]): 1.8 | ID/g (Mus musculus [33]): 0.3%
